Results: ChEMBL document CHEMBL1130096, “2-Cyclopropylindoloquinones and their analogues as bioreductively activated antitumor agents: structure-activity in vitro and efficacy in vivo” (J Med Chem, 1997)

Key:
Mus musculus [1] = assay: compound was evaluated in vivo in mice bearing [KHT] tumor cells at 20 mg kg-1 drug dose. MTD is the […].; assay type: functional
Mus musculus [2] = assay: compound was evaluated in vivo in mice bearing [KHT] tumor cells at 50 mg kg-1 drug dose. MTD is the […].; assay type: functional
Mus musculus [3] = assay: compound was evaluated in vivo in mice bearing [KHT] tumor cells at 90 mg kg-1 drug dose. MTD is the […].; assay type: functional
Mus musculus [4] = assay: compound was evaluated in vivo in mice bearing [RIF-1] tumor cells 90 mg kg-1 drug dose. MTD is the […].; assay type: functional
Mus musculus [5] = assay: compound was evaluated in vivo in mice bearing [RIF-1] tumor cells at 20 mg kg-1 drug dose. MTD is the […].; assay type: functional
Mus musculus [6] = assay: compound was evaluated in vivo in mice bearing [RIF-1] tumor cells at 50 mg kg-1 drug dose. MTD is the […].; assay type: functional
Mus musculus [7] = assay: compound was evaluated in vivo in mice bearing [KHT] tumor cells for the relative surviving fraction of cells at 20 mg kg-1 drug dose.; assay type: functional
In short: (§1)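 Mice bearing RIF-1 or KHT murine sarcomas. Maximum tolerated dose (MTD) established for each drug. Drug given alone at MTD, or at 20 or 50 mg kg-1 combined with a single X-ray dose: 15 Gy for RIF-1, 10 Gy for KHT. Radiation dose chosen to kill most oxic tumor cells. Read-out was tumor cell surviving fraction relative to untreated control, reported as mean.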

Mus musculus [8] = assay: compound was evaluated in vivo in mice bearing [KHT] tumor cells for the relative surviving fraction of cells at 50 mg kg-1 drug dose.; assay type: functional; in short: as §1
Mus musculus [9] = assay: compound was evaluated in vivo in mice bearing [KHT] tumor cells for the relative surviving fraction of cells at 90 mg kg-1 drug dose.; assay type: functional; in short: as §1
Mus musculus [10] = assay: compound was evaluated in vivo in mice bearing [RIF-1] tumor cells for the relative surviving fraction of cells at 50 mg kg-1 drug dose.; assay type: functional; in short: as §1
Mus musculus [11] = assay: compound was evaluated in vivo in mice bearing [RIF-1] tumor cells for the relative surviving fraction of cells at 90 mg kg-1 drug dose.; assay type: functional; in short: as §1
[12] = Hypoxic cytotoxic ratios of the concentration required to kill 50% of the aerobic cells and concentration required to kill hypoxic cells; assay type: cell-based, Cricetulus griseus; conditions: chinese hamster, V79 cells; read-out: HCR
V79 [13] = assay: In vitro concentration required to kill 50% of the aerobic cells; assay type: functional, Cricetulus griseus
V79 [14] = assay: In vitro concentration required to kill hypoxic cells V79-379A cells; assay type: functional, Cricetulus griseus
Mus musculus [15] = assay: compound was evaluated in vivo in mice bearing [RIF-1] tumor cells for the relative surviving fraction of cells at 20 mg kg-1 drug dose.; assay type: functional; in short: as §1
Mus musculus [16] = assay: compound was evaluated in vivo in mice bearing [KHT] murine sarcoma tumor cells at 100 mg kg-1 drug dose. MTD is the […].; assay type: functional
Mus musculus [17] = assay: compound was evaluated in vivo in mice bearing [RIF-1] murine sarcoma tumor cells at 100 mgkg-1 drug dose. MTD is the […].; assay type: functional
Mus musculus [18] = assay: compound was evaluated in vivo mice bearing [RIF-1] murine sarcoma tumor cells at 100 mgkg-1 drug dose. MTD is the […].; assay type: functional
Mus musculus [19] = assay: compound was were evaluated in vivo in mice bearing [KHT] murine sarcoma tumor cells at 100 mg kg-1 drug dose. MTD is the […].; assay type: functional
[20] = hypoxic cytotoxic ratios (HCR) of the concentration required to kill 50% of the aerobic cells and concentration required to kill hypoxic cells; conditions: read-out: HCR
V79 [21] = assay: In vitro concentration required to kill 50% of the aerobic cells under the conditions of the assay; assay type: functional, Cricetulus griseus
V79 [22] = assay: In vitro concentration required to kill hypoxic cells V79-379A cells was determined for all the compounds using the MTT(3-(4,5-dimethylthiazol-2-y1)-2,5-diphenyl-2H-tetrazolium bromide) assay; assay type: functional, Cricetulus griseus

Structure (SMILES)	selectivity ratio [12]	C50 (V79 [13])	C50 (V79 [14])	also measured
Cc1c(CO)c2c(n1C)C(=O)C=C(N1CC1C)C2=O (stereo not drawn)	188	94 µM	0.5 µM	MTD (Mus musculus [1]): 90 mg/kg; MTD (Mus musculus [2]): 90 mg/kg; MTD (Mus musculus [3]): 90 mg/kg; MTD (Mus musculus [4]): 90 mg/kg; MTD (Mus musculus [5]): 90 mg/kg; MTD (Mus musculus [6]): 90 mg/kg; Mean relative surviving fraction (Mus musculus [7]): 0.008; Mean relative surviving fraction (Mus musculus [8]): 0.005; Mean relative surviving fraction (Mus musculus [9]): 0.15; Mean relative surviving fraction (Mus musculus [10]): <0.0001; Mean relative surviving fraction (Mus musculus [11]): 0.02; Mean relative surviving fraction (Mus musculus [15]): <0.0001
COC1=CC(=O)c2c(c(COC(N)=O)cn2C)C1=O	83.8	3.1 µM	0.037 µM	
COC(=O)c1c2c(n(C)c1C(C)C)C(=O)C=C(OC)C2=O	1	150 µM	150 µM	
Cn1c2c(c(CO)c1C1CC1)C(=O)C(N1CC1)=CC2=O	104	0.603 µM	0.0058 µM	MTD (Mus musculus [16]): 100 mg/kg; MTD (Mus musculus [17]): 100 mg/kg; MTD (Mus musculus [18]): 100 mg/kg; MTD (Mus musculus [19]): 100 mg/kg
COC1=CC(=O)c2c(c(COC(N)=O)c(C3CC3)n2C)C1=O	65.9	29 µM	0.44 µM	
Cn1c2c(c(CO)c1C1CCCCC1)C(=O)C(N1CC1)=CC2=O	37	34.5 µM	0.93 µM	
Cc1c(CO)c2c(n1C)C(=O)C=C(N1CC1)C2=O	12.8	0.149 µM	0.0116 µM	
CC1CN1C1=CC(=O)c2c(c(COC(N)=O)c(C3CC3)n2C)C1=O (stereo not drawn)	27.2	12.5 µM	0.459 µM	
CC(C)c1c(COC(N)=O)c2c(n1C)C(=O)C=C(N1CC1C)C2=O (stereo not drawn)	23.7	20.6 µM	0.87 µM	
O=C1C(N2CC2)=CC(=O)c2c1c(CO)c1n2CC2CC12 (stereo not drawn)	13.2	0.965 µM	0.073 µM	
COC1=CC(=O)c2c(c(CO)cn2C)C1=O	0.92	220 µM	240 µM	
COC1=CC(=O)c2c(c(CO)c(C3CC3)n2C)C1=O	0.65	540 µM	820 µM	
Cc1c(CO)c2c(n1C)C(=O)C=C(N1C(C)C1C)C2=O (stereo not drawn)	14.2	202 µM	14.2 µM	
Cn1cc(CO)c2c1C(=O)C=C(N1CC1)C2=O	15.4	0.153 µM	0.0086 µM	
NC(=O)OCc1c2c(n3c1C1CC1C3)C(=O)C=C(N1CC1)C2=O (stereo not drawn)		0.003 µM	0.003 µM	
Cn1cc(COC(N)=O)c2c1C(=O)C=C(N1CC1)C2=O	1.46	0.00019 µM	0.00013 µM	
Cn1c2c(c(COC(N)=O)c1C1CC1)C(=O)C(N1CC1)=CC2=O	45	3.33 µM	0.074 µM	

Structure (SMILES)	selectivity ratio [12]	C50 (V79 [13])	C50 (V79 [14])	also measured
COC(=O)c1c2c(n(C)c1C1CC1)C(=O)C=C(N1CC1)C2=O	1.8	1.72 µM	0.93 µM	
CC(C)c1c(CO)c2c(n1C)C(=O)C=C(N1CC1)C2=O	32.5	25.7 µM	0.79 µM	
COC1=CC(=O)c2c(c(C)c(C(C)C)n2C)C1=O	1.88	1.236 µM	0.657 µM	
COC1=CC(=O)c2c(c(CO)c(C3CCCCC3)n2C)C1=O	6	122.4 µM	20.5 µM	
COC(=O)c1c2c(n(C)c1C1CC1)C(=O)C=C(OC)C2=O	1.7	103.5 µM	59.8 µM	
Cc1c2c(n(C)c1C(C)C)C(=O)C=C(N1CC1)C2=O				selectivity ratio [20]: 1.77; C50 (V79 [21]): 0.333 µM; C50 (V79 [22]): 0.188 µM
CC(C)c1c(CO)c2c(n1C)C(=O)C=C(N1CC1C)C2=O (stereo not drawn)	9.2	127.8 µM	13.9 µM	
Cc1c(CO)c2c(n1C)C(=O)C=C(NCC(C)(C)O)C2=O	2.5	1260 µM	500 µM	
COC1=CC(=O)c2c(c(COC(N)=O)c(C(C)C)n2C)C1=O	179	20.9 µM	0.117 µM	
CC(C)c1c(COC(N)=O)c2c(n1C)C(=O)C=C(N1CC1)C2=O	8.7	47.5 µM	5.46 µM	
COC1=CC(=O)c2c(c(CO)c(C(C)C)n2C)C1=O	4	800 µM	200 µM	
COC1=CC(=O)c2c(c(CO)c3n2CC2CC32)C1=O (stereo not drawn)	1.8	108.4 µM	60.6 µM	
CC1CN1C1=CC(=O)c2c(c(CO)c(C3CC3)n2C)C1=O (stereo not drawn)	23.4	130 µM	5.6 µM	
COC1=CC(=O)c2c(c(CO)c(C)n2C)C1=O	3.78	1077 µM	284.8 µM	
Cn1c(/C=C/CO)c(CO)c2c1C(=O)C=C(N1CC1)C2=O [APAZIQUONE]	50.3	0.19 µM	0.0038 µM	
CO[C@@]12[C@H](COC(N)=O)C3=C(C(=O)C(C)=C(N)C3=O)N1C[C@@H]1N[C@@H]12 [MITOMYCIN]		0.8 µM	0.4 µM	
